Test results as given in ChEMBL document CHEMBL5108036, “A concise SAR-analysis of antimicrobial cationic amphipathic barbiturates for an improved activity-toxicity profile” (Eur J Med Chem, 2022).
Converted amounts (≈) assume the structure as drawn. The source made the active and inactive calls. The rule behind the calls is not given here.

How the values were obtained:
[1] = tested on: Escherichia coli; assay: Disruption of inner membrane integrity in Escherichia coli K12 (ATCC MC1061) transfected with pCGLS-1 measured by luciferase based bioluminescence assay; type: functional
In short: (§1)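 Biosensor strains express click-beetle luciferase (lucGR), whose light output needs externally added D-luciferin; light rises when a damaged membrane lets substrate in. Cell suspension with 1 mM D-luciferin is added to the analytes, and luminescence is read every second for 180 s. Signal is normalized to an untreated water control. Cell density is about 100-fold that of the MIC assay, with at least three independent experiments.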

[2] = tested on: Bacillus subtilis; assay: Disruption of inner membrane integrity in Bacillus subtilis 168 ATCC 23857 measured by luciferase based bioluminescence assay; type: functional; in short: as §1
[3] = Selectivity index, ratio HC50 for hemolytic activity in human RBC to MIC for antibacterial activity against Pseudomonas aeruginosa ATCC 27853; type: toxicity; settings: human red blood cells (erythrocytes)
In short: (§2)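 SI is the ratio of RBC lysis EC50 to MIC for each reference strain.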

[4] = tested on: Staphylococcus aureus; assay: Antibacterial activity against Staphylococcus aureus ATCC 9144 incubated for 48 hrs and measured by broth microdilution assay; type: functional
In short: (§3)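 MICs in µg/mL were measured against the reference strains S. aureus ATCC 9144, B. subtilis 168, E. coli ATCC 25922 and P. aeruginosa ATCC 27853. Compounds were tested as di-TFA salts.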

[5] = tested on: Erythrocyte; assay: (§4) Hemolytic activity in human RBC measured after 1 hr by microplate reader method; type: toxicity, cell-based; settings: erythrocyte
In short: (§5)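 Human red blood cell lysis was used as the cytotoxicity read-out, expressed as EC50 in µg/mL. The highest concentration tested was 500 µM. Compounds were tested as di-TFA salts.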

[6] = Selectivity index, ratio HC50 for hemolytic activity in human RBC to MIC for antibacterial activity against Escherichia coli ATCC 25922; type: toxicity; settings: human red blood cells (erythrocytes); in short: as §2
[7] = Solubility in pure water; type: physicochemical
[8] = tested on: Escherichia coli; assay: Antibacterial activity against Escherichia coli ATCC 25922 incubated for 48 hrs and measured by broth microdilution assay; type: functional; in short: as §3
[9] = Selectivity index, ratio HC50 for hemolytic activity in human RBC to MIC for antibacterial activity against Staphylococcus aureus ATCC 9144; type: toxicity; settings: human red blood cells (erythrocytes); in short: as §2
[10] = tested on: Pseudomonas aeruginosa; assay: Antibacterial activity against Pseudomonas aeruginosa ATCC 27853 incubated for 48 hrs and measured by broth microdilution assay; type: functional; in short: as §3
[11] = tested on: Bacillus subtilis; assay: Antibacterial activity against Bacillus subtilis 168 incubated for 48 hrs and measured by broth microdilution assay; type: functional; in short: as §3
[12] = Selectivity index, ratio HC50 for hemolytic activity in human RBC to MIC for antibacterial activity against Bacillus subtilis 168; type: toxicity; settings: human red blood cells (erythrocytes); in short: as §2
[13] = tested on: Bacillus subtilis; assay: Antibacterial activity against Bacillus subtilis 168 (ATCC 23857) expressing lux operon in sacA locus (PliaG) assessed as decrease in bacterial viability at 3.2 to 51.2 ug/ml; type: functional, organism-based; settings: dose 3.2-51.2 µg/ml
In short: (§6)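 Biosensor strains (B. subtilis 168; E. coli K12) carry the Photorhabdus luminescens lux operon, so no substrate is added. Cell suspension, about 100-fold denser than in the MIC assay, was added to the analytes. Light was read every second for 180 s, normalized to an untreated water control and reported as RLU. At least three independent experiments were run.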

[14] = as §4; type: toxicity, cell-based, Erythrocyte; settings: human, human red blood cells (erythrocytes); in short: as §5
[15] = tested on: Bacillus subtilis; assay: Disruption of inner membrane integrity in Bacillus subtilis 168 (ATCC 23857) at 1.56 to 50 ug/ml measured by luciferase based bioluminescence assay; type: functional, organism-based; settings: dose 1.56-50 µg/ml
In short: (§7)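 Membrane integrity was read with click beetle lucGR luciferase biosensor strains. Cell suspension containing 1 mM D-luciferin was added to the analytes. Luminescence was read every second for 180 s, normalized to an untreated water control and reported as RLU. At least three independent experiments were run.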

[16] = tested on: Escherichia coli; assay: Disruption of outer membrane integrity in Escherichia coli K12 (ATCC MC1061) transfected with pCGLS-1 at 3.2 ug/ml measured by NPN based fluorescence assay; type: functional, organism-based; settings: dose 3.2 µg/ml, DDE = dose-dependent effect
In short: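 E. coli K12 outer membrane permeability was measured by 1-N-phenylnaphthylamine uptake. Cell suspension with 20 µM NPN was added to the analytes. Fluorescence was read every second for 180 s, normalized to an untreated water control and reported as RFU. At least three independent experiments were run.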

[17] = tested on: Escherichia coli; assay: Antibacterial activity against in Escherichia coli K12 (ATCC MC1061) transfected with pCGLS-1 assessed as decrease in cell viability at 25.6 to 51.2 ug/ml measured by NPN based fluorescence assay; type: functional, organism-based; settings: dose 25.6-51.2 µg/ml
In short: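 At the end of the NPN outer membrane assay in E. coli K12, a 10 µL sample was spotted on an agar plate to assess bacterial viability.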

[18] = tested on: Escherichia coli; assay: Antibacterial activity against Escherichia coli K12 (ATCC MC1061) transfected with pCGLS-1 assessed as decrease in bacterial viability at 3.2 to 51.2 ug/ml; type: functional, organism-based; settings: dose 3.2-51.2 µg/ml; in short: as §6
[19] = tested on: Escherichia coli; assay: Disruption of inner membrane integrity in Escherichia coli K12 (ATCC MC1061) transfected with pCGLS-1 at 6.4 to 12.8 times MIC measured by luciferase based bioluminescence assay; type: functional, organism-based; settings: DDE = dose-dependent effect; in short: as §7

In the case of `N=C(NCCCCCCNC(=N)NC(=N)Nc1ccc(Cl)cc1)NC(=N)Nc1ccc(Cl)cc1` [CHLORHEXIDINE], the MIC [1] is reported as 1.5 µg/mL (≈ 2.97 µM) and the MIC [2] is reported as 1.5 µg/mL (≈ 2.97 µM).

Work on `N=C(N)NCCCN1C(=O)N(CCCNC(=N)N)C(=O)C(Cc2cc(C(F)(F)F)cc(C(F)(F)F)c2)(Cc2cc(C(F)(F)F)cc(C(F)(F)F)c2)C1=O.O=C(O)C(F)(F)F.O=C(O)C(F)(F)F` yielded a selectivity ratio [3] of 28, an MIC [4] of 4 µg/mL and an EC50 [5] of 445 µg/mL. The selectivity ratio [6] was 56, the solubility [7] was < 1000 µg/mL and the MIC [8] was 8 µg/mL. For the same compound, the selectivity ratio [9] was 111, the MIC [10] was 16 µg/mL and the MIC [11] was 2 µg/mL. It also gave a selectivity ratio [12] of 222.

For `N=C(N)NCCCCN1C(=O)N(CCCCNC(=N)N)C(=O)C(Cc2ccc(C(F)(F)F)cc2)(Cc2cc(Br)cc(Br)c2)C1=O.O=C(O)C(F)(F)F.O=C(O)C(F)(F)F` (configuration not stated), the Activity [13] was “Active”, the selectivity ratio [3] was 10 and the MIC [4] was 2 µg/mL. For the same compound, the EC50 at 1 h [14] was 161 µg/mL, the selectivity ratio [6] was 81 and the Activity [15] was “Active”. The Activity [16] was “Dde”, the MIC [8] was 2 µg/mL and the Activity [17] was “Active”. For the same compound, the selectivity ratio [9] was 81, the MIC [10] was 16 µg/mL and the Activity [18] was “Active”. The Activity [19] was “Dde”, the MIC [11] was 4 µg/mL and the selectivity ratio [12] was 40.
